These results are taken from paper PMC3286832 (Nature Communications, 2011).

Experiment [1] has as its system hDNMT3A–MPP8 interaction in 293T cells. The experiment in a line: Co-immunoprecipitation of hDNMT3A and MPP8 in 293T cells. The following applies: immunoprecipitation–western. The experiment is classed as cell-based, human. The gist of the method: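 293T cells were transfected for 48 h with Myc-hDNMT3A constructs (WT or K47R; in one setup, co-expressed with HA–GLP in GLP stable-knockdown cells). IP used 1 μg anti-Myc with protein-G agarose and three washes in IPH containing 300 or 600 mM NaCl. Western used anti-Myc/MPP8; input was 1–2%.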

Experiment [2] concerns MPP8–GLP interaction in 293T cells. The experiment in a line: Co-immunoprecipitation of MPP8 and GLP in 293T cells. The experiment is classed as cell-based, human. Summed up: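 293T cells (parental, or MPP8 stable knockdown for the chromodomain W80A mutant) were cotransfected with Flag-MPP8 and HA-GLP (WT, K199R, K205R or K209R) for 48 h. Lysates were immunoprecipitated with 1 μg anti-HA or anti-Flag on protein-G agarose, washed with IPH containing 300 or 600 mM NaCl, and analysed by western blot. Input was 5%.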

The test system of experiment [3] is hDNMT3A K47 methylation in 293T cells. The experiment in a line: Methylation in 293T cells. It is filed as cell-based, human. The settings on record: coexpression in 293T cells, metabolic labelling with 3H-Met or western blot. The gist of the method:
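GLP stable knockdown 293T cells expressed Myc-hDNMT3A (WT or K47R), with or without Flag-GLP or G9a, for 36 h. Cells were starved 30 min in methionine-free medium with cycloheximide (100 μg ml−1) and chloramphenicol (40 μg ml−1), then labelled 4 h with 10 μCi ml−1 L-[methyl-3H]methionine. Myc-hDNMT3A was immunoprecipitated with anti-Myc, washed with 600 mM NaCl IPH buffer, and detected by autoradiography.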

A further experiment has as its target GLP catalytic SET domain (Homo sapiens, UniProt Q9H9B1). The experiment in a line: In vitro methylation assay with GLP catalytic SET domain. The experiment is classed as biochemical. The settings on record: [methyl-3H]AdoMet, SDS–PAGE and fluorography / autoradiogram. The gist of the method: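 E. coli-expressed hG9a or hGLP SET domain (1.6 μM) was incubated with 13.0 μM substrate (mDnmt3a N-terminal fragments or other GST-tagged proteins) and 2.8 μM [methyl-3H]AdoMet in 20 mM Tris–HCl pH 8.5 at 30 °C for 8 min. Products were resolved by SDS–PAGE and detected by fluorography/autoradiography.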

Another experiment concerns MPP8. The experiment in a line: In vitro GST pull-down of GLP–N with in vitro translated MPP8. The experiment is classed as binding. The following applies: GST–GLP–N (residues 191–280), in vitro translated 35S–MPP8, autoradiography. Summed up:
(§1)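 GST–hGLP–N (residues 191–280, WT or K205R; 3 μg) was premethylated with 3 μg 6xHis–hGLP–SET (residues 955–1,298) and 1.5 mM AdoMet at 30 °C for 2 h. It was immobilised on glutathione agarose (4 °C, 1 h, 1 M NaCl buffer) and washed. Beads were incubated with in vitro translated 35S-labelled full-length MPP8 (WT or W80A) at 4 °C for 2 h, washed with 300 mM NaCl binding buffer, and analysed by SDS–PAGE autoradiography. Input was 5%.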

The test system of a further experiment is MPP8–W80A. The experiment in a line: GST pull-down of GLP–N with MPP8-W80A. The experiment is classed as binding. The settings on record: in vitro translated 35S–MPP8–W80A. Summed up:
as §1

Sequence of GLP catalytic SET domain (Q9H9B1 1126-1243 limits assumed): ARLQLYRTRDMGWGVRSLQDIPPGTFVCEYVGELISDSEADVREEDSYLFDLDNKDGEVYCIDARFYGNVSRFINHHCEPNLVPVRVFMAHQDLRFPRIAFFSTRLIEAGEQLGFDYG

B1: MPP8 W80A: cage mutant of MPP8 chromodomain, Trp80 to alanine (protein)
chain: MEQVAEGARVTAVPVSAADSTEELAEVEEGVGVVGEDNDAAARGAEAFGDSEEDGEDVFEVEKILDMKTEGGKVLYKVRAKGYTSDDDTWEPEIHLEDCKEVLLEFRKKIAENKAKAVRKDIQRLSLNNDIFEANSDSDQQSETKEDTSPKKKKKKLRQREEKSPDDLKKKKAKAGKLKDKSKPDLESSLESLVFDLRTKKRISEAKEELKESKKPKKDEVKETKELKKVKKGEIRDLKTKTREDPKENRKTKKEKFVESQVESESSVLNDSPFPEDDSEGLHSDSREEKQNTKSARERAGQDMGLEHGFEKPLDSAMSAEEDTDVRGRRKKKTPRKAEDTRENRKLENKNAFLEKKTVPKKQRNQDRSKSAAELEKLMPVSAQTPKGRRLSGEERGLWSTDSAEEDKETKRNESKEKYQKRHDSDKEEKGRKEPKGLKTLKEIRNAFDLFKLTPEEKNDVSENNRKREEIPLDFKTIDDHKTKENKQSLKERRNTRDETDTWAYIAAEGDQEVLDSVCQADENSDGRQQILSLGMDLQLEWMKLEDFQKHLDGKDENFAATDAIPSNVLRDAVKNGDYITVKVALNSNEEYNLDQEDSSGMTLVMLAAAGGQDDLLRLLITKGAKVNGRQKNGTTALIHAAEKNFLTTVAILLEAGAFVNVQQSNGETALMKACKRGNSDIVRLVIECGADCNILSKHQNSALHFAKQSNNVLVYDLLKNHLETLSRVAEETIKDYFEARLALLEPVFPIACHRLCEGPDFSTDFNYKPPQNIPEGSGILLFIFHANFLGKEVIARLCGPCSVQAVVLNDKFQLPVFLDSHFVYSFSPVAGPNKLFIRLTEAPSAKVKLLIGAYRVQLQ
modifications: left off: Flag, end not stated, kept
Consider B1, for which the “interaction of hDNMT3A with MPP8 in cells” value in experiment [1] is recorded as “abrogate binding to hDNMT3a”. In addition, the “MPP8–GLP interaction in cells” value in experiment [2] is reported as “abrogates MPP8–GLP interaction in cells”.

B2: G9a: H3K9 methyltransferase G9a (protein, UniProt Q96KQ7 2-1210, looked up)
Histone-lysine …: AAAAGAAAAAAAEGEAPAEMGALLLEKETRGATERVHGSLGDTPRSEETLPKATPDSLEPAGPSSPASVTVTVGDEGADTPVGATPLIGDESENLEGDGDLRGGRILLGHATKSFPSSPSKGGSCPSRAKMSMTGAGKSPPSVQSLAMRLLSMPGAQGAAAAGSEPPPATTSPEGQPKVHRARKTMSKPGNGQPPVPEKRPPEIQHFRMSDDVHSLGKVTSDLAKRRKLNSGGGLSEELGSARRSGEVTLTKGDPGSLEEWETVVGDDFSLYYDSYSVDERVDSDSKSEVEALTEQLSEEEEEEEEEEEEEEEEEEEEEEEEDEESGNQSDRSGSSGRRKAKKKWRKDSPWVKPSRKRRKREPPRAKEPRGVNGVGSSGPSEYMEVPLGSLELPSEGTLSPNHAGVSNDTSSLETERGFEELPLCSCRMEAPKIDRISERAGHKCMATESVDGELSGCNAAILKRETMRPSSRVALMVLCETHRARMVKHHCCPGCGYFCTAGTFLECHPDFRVAHRFHKACVSQLNGMVFCPHCGEDASEAQEVTIPRGDGVTPPAGTAAPAPPPLSQDVPGRADTSQPSARMRGHGEPRRPPCDPLADTIDSSGPSLTLPNGGCLSAVGLPLGPGREALEKALVIQESERRKKLRFHPRQLYLSVKQGELQKVILMLLDNLDPNFQSDQQSKRTPLHAAAQKGSVEICHVLLQAGANINAVDKQQRTPLMEAVVNNHLEVARYMVQRGGCVYSKEEDGSTCLHHAAKIGNLEMVSLLLSTGQVDVNAQDSGGWTPIIWAAEHKHIEVIRMLLTRGADVTLTDNEENICLHWASFTGSAAIAEVLLNARCDLHAVNYHGDTPLHIAARESYHDCVLLFLSRGANPELRNKEGDTAWDLTPERSDVWFALQLNRKLRLGVGNRAIRTEKIICRDVARGYENVPIPCVNGVDGEPCPEDYKYISENCETSTMNIDRNITHLQHCTCVDDCSSSNCLCGQLSIRCWYDKDGRLLQEFNKIEPPLIFECNQACSCWRNCKNRVVQSGIKVRLQLYRTAKMGWGVRALQTIPQGTFICEYVGELISDAEADVREDDSYLFDLDNKDGEVYCIDARYYGNISRFINHLCDPNIIPVRVFMLHQDLRFPRIAFFSSRDIRTGEELGFDYGDRFWDIKSKYFTCQCGSEKCKHSAEAIALEQSRLARLDPHPELLPELGSLPPVNT
B2: in experiment [3], the “methylation of hDNMT3A in cells” value is recorded as “markedly increased”.

B3: G9a double mutant (Y1067V/Y1154F): G9a double mutant coexpressed with hDNMT3A (protein, UniProt Q96KQ7 2-1210, looked up, variant Y1067V Y1154F)
Histone-lysine …: AAAAGAAAAAAAEGEAPAEMGALLLEKETRGATERVHGSLGDTPRSEETLPKATPDSLEPAGPSSPASVTVTVGDEGADTPVGATPLIGDESENLEGDGDLRGGRILLGHATKSFPSSPSKGGSCPSRAKMSMTGAGKSPPSVQSLAMRLLSMPGAQGAAAAGSEPPPATTSPEGQPKVHRARKTMSKPGNGQPPVPEKRPPEIQHFRMSDDVHSLGKVTSDLAKRRKLNSGGGLSEELGSARRSGEVTLTKGDPGSLEEWETVVGDDFSLYYDSYSVDERVDSDSKSEVEALTEQLSEEEEEEEEEEEEEEEEEEEEEEEEDEESGNQSDRSGSSGRRKAKKKWRKDSPWVKPSRKRRKREPPRAKEPRGVNGVGSSGPSEYMEVPLGSLELPSEGTLSPNHAGVSNDTSSLETERGFEELPLCSCRMEAPKIDRISERAGHKCMATESVDGELSGCNAAILKRETMRPSSRVALMVLCETHRARMVKHHCCPGCGYFCTAGTFLECHPDFRVAHRFHKACVSQLNGMVFCPHCGEDASEAQEVTIPRGDGVTPPAGTAAPAPPPLSQDVPGRADTSQPSARMRGHGEPRRPPCDPLADTIDSSGPSLTLPNGGCLSAVGLPLGPGREALEKALVIQESERRKKLRFHPRQLYLSVKQGELQKVILMLLDNLDPNFQSDQQSKRTPLHAAAQKGSVEICHVLLQAGANINAVDKQQRTPLMEAVVNNHLEVARYMVQRGGCVYSKEEDGSTCLHHAAKIGNLEMVSLLLSTGQVDVNAQDSGGWTPIIWAAEHKHIEVIRMLLTRGADVTLTDNEENICLHWASFTGSAAIAEVLLNARCDLHAVNYHGDTPLHIAARESYHDCVLLFLSRGANPELRNKEGDTAWDLTPERSDVWFALQLNRKLRLGVGNRAIRTEKIICRDVARGYENVPIPCVNGVDGEPCPEDYKYISENCETSTMNIDRNITHLQHCTCVDDCSSSNCLCGQLSIRCWYDKDGRLLQEFNKIEPPLIFECNQACSCWRNCKNRVVQSGIKVRLQLYRTAKMGWGVRALQTIPQGTFICEVVGELISDAEADVREDDSYLFDLDNKDGEVYCIDARYYGNISRFINHLCDPNIIPVRVFMLHQDLRFPRIAFFSSRDIRTGEELGFDFGDRFWDIKSKYFTCQCGSEKCKHSAEAIALEQSRLARLDPHPELLPELGSLPPVNT
On to B3, for which the “methylation of hDNMT3A in cells” value in experiment [3] is listed as “failed to methylate K47”.

B4: GLP–N: N-terminal fragment of GLP (residues 191–280) containing K205 (protein)
chain: LPAPGADVKVHRARKTMPKSVVGLHAASKDPREVREARDHKEPKEEINKNISDFGRQQLLPPFPSLHQSLPQNQCYMATTKSQTACLPFV
modifications: left off: GST, end not stated, kept
On to B4, for which the “methylation by GLP” value with GLP catalytic SET domain is reported as “is methylated in vitro by recombinant GLP–SET domain”. The “interaction with MPP8 in GST pull-down” value with MPP8 is “a robust direct interaction between GLP–N and MPP8 was observed only when K205 methylation occurs”. Also, the “interaction with MPP8–W80A in GST pull-down” value (“interaction with MPP8–W80A” below) in the experiment on MPP8–W80A is recorded as “no interaction was observed”.

B5: GLP–N K205-methylated: GLP–N methylated in vitro at K205 (protein, UniProt Q9H9B1 191-280, looked up, fragment)
chain: LPAPGADVKVHRARKTMPKSVVGLHAASKDPREVREARDHKEPKEEINKNISDFGRQQLLPPFPSLHQSLPQNQCYMATTKSQTACLPFV
modifications: K205 methylated
B5: in the experiment on MPP8–W80A, the “interaction with MPP8–W80A” value is on record as “no interaction was observed”.

B6: GLP–N K205R: methylation deficient K205R mutant of GLP–N (protein, UniProt Q9H9B1 191-280, looked up, variant K205R)
chain: LPAPGADVKVHRARRTMPKSVVGLHAASKDPREVREARDHKEPKEEINKNISDFGRQQLLPPFPSLHQSLPQNQCYMATTKSQTACLPFV
As for B6, the “methylation by GLP” value with GLP catalytic SET domain is “completely abolishes this GLP-catalyzed methylation”. Besides, the “interaction with MPP8 in GST pull-down” value in the experiment on MPP8 is “completely lost the interaction with MPP8”. Also, the “interaction with MPP8–W80A” value in the experiment on MPP8–W80A is “no interaction was observed”.
